Experimental data from ChEMBL document CHEMBL4138188, “Eurycomalactone Inhibits Expression of Endothelial Adhesion Molecules at a Post-Transcriptional Level” (J Nat Prod, 2017).
The source made the active and inactive calls. The calls are words filed in the database; no cut-off is given here.

How the values were obtained:
[1] = molecular target: T1, Inhibitor of nuclear factor kappa-B kinase subunit alpha (Homo sapiens) (UniProt O15111); assay: Inhibition of IKKalpha phosphorylation level in TNFalpha-stimulated HUVECtert at 2 uM pretreated for 30 mins followed by TNFalpha stimulation measured after 5 to 15 mins by Western blot analysis
T1 sequence (whole entry): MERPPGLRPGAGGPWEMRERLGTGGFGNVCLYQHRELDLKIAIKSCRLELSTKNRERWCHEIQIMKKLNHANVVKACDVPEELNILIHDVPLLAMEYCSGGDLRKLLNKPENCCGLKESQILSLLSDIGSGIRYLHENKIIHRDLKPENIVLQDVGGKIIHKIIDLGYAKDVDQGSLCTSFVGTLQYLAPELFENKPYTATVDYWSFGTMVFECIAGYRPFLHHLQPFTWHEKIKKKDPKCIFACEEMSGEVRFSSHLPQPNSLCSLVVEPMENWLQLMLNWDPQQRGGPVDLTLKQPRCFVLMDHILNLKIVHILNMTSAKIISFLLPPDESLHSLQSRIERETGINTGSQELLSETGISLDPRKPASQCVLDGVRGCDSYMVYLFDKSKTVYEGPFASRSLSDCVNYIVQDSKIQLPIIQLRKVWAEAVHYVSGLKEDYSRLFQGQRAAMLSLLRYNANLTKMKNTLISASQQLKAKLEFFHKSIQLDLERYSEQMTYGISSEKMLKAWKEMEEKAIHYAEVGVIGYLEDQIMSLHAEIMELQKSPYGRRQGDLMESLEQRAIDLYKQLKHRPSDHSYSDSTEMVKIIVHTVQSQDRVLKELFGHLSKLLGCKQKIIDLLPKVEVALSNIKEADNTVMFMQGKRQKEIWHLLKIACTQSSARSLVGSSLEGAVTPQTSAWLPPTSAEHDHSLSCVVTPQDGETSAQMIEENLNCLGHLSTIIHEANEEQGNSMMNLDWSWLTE
In short: (§1)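 HUVECtert on gelatin-coated dishes pretreated with 2 μM agent or 0.1% DMSO, then TNFα 10 ng/mL; p-IKKα/β, p-IκBα and total IκBα immunoblotted at 5 or 15 min post-stimulation, actin loading control; means ± SD, n = 3, one-way ANOVA/Dunnett.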

[2] = Effect on basal VCAM-1 expression level in HUVECtert at 0.5 to 10 uM incubated for 30 mins by flow cytometry; format: ADME; conditions: human, 0.5 h
In short: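 Unstimulated HUVECtert treated with 0.5−10 μM test agent without TNFα; surface VCAM-1, ICAM-1 or E-selectin stained with FITC-labelled antibodies and read by flow cytometry.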

Homo sapiens [3] = organism: Homo sapiens; assay: Inhibition of NF-kappaB in HUVECtert assessed as reduction in cyclin D1 mRNA expression level at 2 uM measured up to 240 mins by qRT-PCR analysis
In short: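 HUVECtert incubated without TNFα with 2 μM agent, 1 μM cycloheximide or 0.1% DMSO for 0.5−4 h; cyclin D1 mRNA by qRT-PCR, 2−ΔΔCt analysis.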

Homo sapiens [4] = organism: Homo sapiens; assay: Cytotoxicity against TNFalpha-stimulated HUVECtert assessed as reduction in cell viability incubated for 30 mins followed by TNFalpha stimulation measured after 17.5 hrs by resazurin dye based fluorescence assay; format: functional
In short: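 HUVECtert (passage ≤15) seeded on gelatin-coated wells, grown 48 h, then exposed to test agent or 0.1% DMSO vehicle, with or without TNFα; digitonin 100 μg/mL as positive control. After 18 h, supernatant removed, cells washed, then 2 h with 10 μg/mL resazurin in PBS; metabolic conversion read relative to vehicle.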

Homo sapiens [5] = organism: Homo sapiens; assay: Reduction in cyclin D1 level in HUVECtert at 2 uM by Western blot analysis; format: functional; conditions: TDE = time-dependent effect
In short: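 HUVECtert treated with 1 μM cycloheximide, 2 μM agent, vehicle, or left untreated for a time course; cyclin D1 or survivin by Western blot, actin loading control; means ± SD of three blots, one-way ANOVA/Dunnett versus untreated.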

[6] = molecular target: T2, NF-kappa-B inhibitor alpha (Homo sapiens) (UniProt P25963); assay: Inhibition of IkappaBalpha phosphorylation level in TNFalpha-stimulated HUVECtert at 2 uM pretreated for 30 mins followed by TNFalpha stimulation measured after 5 to 15 mins by Western blot analysis; in short: as §1
T2 sequence (whole entry): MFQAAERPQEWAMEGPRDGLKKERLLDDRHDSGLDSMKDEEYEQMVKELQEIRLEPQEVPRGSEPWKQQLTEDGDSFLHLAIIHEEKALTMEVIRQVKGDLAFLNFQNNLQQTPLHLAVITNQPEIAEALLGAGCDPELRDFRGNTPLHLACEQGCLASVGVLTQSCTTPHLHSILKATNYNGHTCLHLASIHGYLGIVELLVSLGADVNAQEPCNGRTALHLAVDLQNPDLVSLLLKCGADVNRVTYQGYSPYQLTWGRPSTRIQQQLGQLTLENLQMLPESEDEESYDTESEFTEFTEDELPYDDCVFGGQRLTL

Homo sapiens [7] = organism: Homo sapiens; assay: (§2) Inhibition of NF-kappaB in HUVECtert assessed as reduction in TNFalpha-induced ICAM-1 expression level pretreated for 30 mins followed by TNFalpha stimulation measured after 18 hrs by flow cytometry
In short: (§3)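 FITC-antibody surface staining, flow cytometry; expression relative to TNFα-stimulated control. Parthenolide 10 μM as positive control; means ± SD, n = 3, one-way ANOVA/Dunnett versus vehicle.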

[8] = as §2; parameters: species or system Homo sapiens; in short: as §3
Homo sapiens [9] = organism: Homo sapiens; assay: Reduction in cyclin A level in HUVECtert at 2 uM after 8 hrs by Western blot analysis; format: functional
Homo sapiens [10] = organism: Homo sapiens; assay: Inhibition of NF-kappaB in HUVECtert assessed as reduction in TNFalpha-induced VCAM-1 mRNA expression level at 5 uM pretreated for 30 mins followed by TNFalpha stimulation measured after 4 hrs by qRT-PCR analysis
Homo sapiens [11] = organism: Homo sapiens; assay: Reduction in p53 level in HUVECtert at 2 uM after 8 hrs by Western blot analysis; format: functional
[12] = molecular target: Transcription factor p65 (Homo sapiens) (UniProt Q04206); assay: Inhibition of NF-kappaB p65 binding to DNA consensus in TNFalpha-stimulated HUVECtert at 2 uM pretreated for 30 mins followed by TNFalpha stimulation measured after 1 hr […]
Chain of Transcription factor p65 (Homo sapiens) (Q04206 whole entry): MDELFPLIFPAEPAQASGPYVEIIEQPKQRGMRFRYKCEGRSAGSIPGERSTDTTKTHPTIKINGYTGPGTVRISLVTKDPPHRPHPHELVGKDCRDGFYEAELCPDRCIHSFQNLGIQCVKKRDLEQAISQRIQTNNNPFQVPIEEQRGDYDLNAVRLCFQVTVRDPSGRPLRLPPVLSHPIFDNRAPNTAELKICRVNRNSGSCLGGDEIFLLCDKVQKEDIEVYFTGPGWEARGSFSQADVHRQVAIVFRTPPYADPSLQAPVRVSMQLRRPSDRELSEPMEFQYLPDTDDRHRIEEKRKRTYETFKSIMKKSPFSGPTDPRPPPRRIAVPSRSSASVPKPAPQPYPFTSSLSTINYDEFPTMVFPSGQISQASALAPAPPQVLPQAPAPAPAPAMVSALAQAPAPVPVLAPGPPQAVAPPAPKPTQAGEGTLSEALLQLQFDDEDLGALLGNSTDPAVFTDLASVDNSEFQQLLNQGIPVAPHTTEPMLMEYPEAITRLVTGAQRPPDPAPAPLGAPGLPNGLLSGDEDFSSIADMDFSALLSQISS

Homo sapiens [13] = organism: Homo sapiens; assay: (§4) Inhibition of NF-kappaB in HUVECtert assessed as reduction in TNFalpha-induced E-selectin expression level pretreated for 30 mins followed by TNFalpha stimulation measured after 5 hrs by flow cytometry; in short: as §3
[14] = as §4; parameters: species or system Homo sapiens; in short: as §3
Homo sapiens [15] = organism: Homo sapiens; assay: Inhibition of de novo protein synthesis in HUVECtert at 2 to 5 uM after 30 mins by Click-iT OPP/Alexa fluor 488 picolyl azide reagent based flow cytometry; format: functional
In short: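 HUVECtert (1 × 10^6 cells in tubes) exposed 30 min to agent (2 or 5 μM; cycloheximide 1−35 μM) or vehicle, then 20 μM OPP 30 min; fixed, permeabilised, Alexa 488 click-labelled in Tris buffer pH 7.4; FL-1 flow cytometry relative to control; n = 3, one-way ANOVA/Dunnett.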

Compound: CC1=CC(=O)[C@@H](O)[C@@]2(C)[C@H]1CC(=O)[C@@]1(C)[C@H]3C(=O)O[C@H]([C@@H]3C)[C@H](O)[C@@H]12 [EURYCOMALACTONE]
- inhibition [1]: inactive
- Activity [2]: Non-Toxic
- inhibition (Homo sapiens [3]): inactive
- Activity (Homo sapiens [4]): inactive
- Activity (Homo sapiens [5]): Tde
- inhibition [6]: inactive
- inhibition (Homo sapiens [7]): Dose-dependent effect
- IC50 [8]: 0.58 µM
- Activity (Homo sapiens [9]): inactive
- inhibition (Homo sapiens [10]): Active
- Activity (Homo sapiens [11]): inactive
- inhibition [12]: inactive
- inhibition (Homo sapiens [13]): Dose-dependent effect
- IC50 [14]: 0.56 µM
- inhibition (Homo sapiens [15]): Active
